Calls of active or inactive are those of the source. The rule behind the calls is not given here.
How the values were obtained:
Mus musculus [1] = experiment: In vivo inhibition of ERK1/2 in BALB/c mouse xenografted with human MKN74 cells assessed as reduction in ERK1/2 phosphorylation at 50 mg/kg, po administered once daily for 16 days measured post-last dose by Western blot analysis; type: functional, organism-based
Summary of the method: (§1)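 Two individual tumors excised from xenograft mice were lysed. ERK1/2, p-ERK1/2, ERK5 and p-ERK5 detected by western blot.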

MKN-74 [2] = experiment: Induction of autophagy in human MKN74 cells assessed as increase in LC3-2 expression at 0.5 uM measured after 24 hrs in presence of autophagy inhibitor 3-methyladenine by Western blot analysis; type: functional, cell-based
Summary of the method: (§2)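 MKN-74 cells given 0.5 μM for 24 h with or without 3-MA; LC3 and p62 immunoblotted.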

Mus musculus [3] = experiment: In vivo inhibition of ERK5 in BALB/c mouse xenografted with human MKN74 cells assessed as reduction in ERK5 phosphorylation at 50 mg/kg, po administered once daily for 16 days measured post-last dose by Western blot analysis; type: functional, organism-based; summary of the method: as §1
MKN-74 [4] = experiment: Induction of autophagy in human MKN74 cells assessed as increase in LC3-2 expression at 0.5 uM measured up to 24 hrs by Western blot analysis; type: functional, cell-based
Summary of the method: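 MKN-74 cells treated with 0.5 μM; LC3 (LC3-II) and p62 levels analyzed by immunoblotting.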

HeLa [5] = experiment: Antitumor activity against human HeLa cells xenografted in BALB/c mouse assessed as reduction in tumor volume at 50 mg/kg, po administered once daily for 16 days measured every 3 days during compound dosing; type: functional, organism-based
Summary of the method: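 Female nude mice bearing subcutaneous HL-60, MKN-74 or HeLa xenografts, 8 per group. Dosing was vehicle control or 50 mg/kg p.o. once daily for 16 days. Tumor volume followed over time, mean ± SEM.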

[6] = AUC (0 to infinity) in Sprague-Dawley rat at 1 mg/kg, iv by LC-MS analysis; type: ADME, organism-based; set-up: dose 1 mg/kg, route intravenous, time infinity; details: in vivo
Summary of the method: (§3)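 Rats, two groups of 3; single i.v. dose 1 mg/kg or oral dose 10 mg/kg. Plasma concentration-time profiles used to derive T1/2, Tmax, Cmax, AUC0-t, AUC0-∞ and oral bioavailability. Data from triplicate testing, ± standard deviation.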

[7] = molecular target: MAPK3/MAPK7 (Homo sapiens) (UniProt P27361+Q13164); experiment: Inhibition of ERK1/5 in human MKN74 cells assessed as reduction in c-MYC phosphorylation at S62 residue at 0.5 uM measured up to 24 hrs by Western blot analysis; type: cell-based
Chain of MAPK3/MAPK7 (Homo sapiens) (P27361 whole entry, looked up, the tested form may be a part): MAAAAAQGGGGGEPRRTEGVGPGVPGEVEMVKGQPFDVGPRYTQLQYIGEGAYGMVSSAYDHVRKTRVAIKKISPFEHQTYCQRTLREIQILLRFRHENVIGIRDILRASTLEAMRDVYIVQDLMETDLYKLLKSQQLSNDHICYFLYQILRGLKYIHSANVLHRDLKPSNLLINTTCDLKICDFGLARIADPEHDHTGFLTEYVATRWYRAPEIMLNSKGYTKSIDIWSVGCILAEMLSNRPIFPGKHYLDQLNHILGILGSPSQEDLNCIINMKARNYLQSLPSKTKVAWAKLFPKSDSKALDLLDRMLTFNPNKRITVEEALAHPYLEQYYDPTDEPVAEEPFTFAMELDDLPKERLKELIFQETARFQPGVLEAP
Chain of MAPK3/MAPK7 (Homo sapiens) (Q13164 whole entry, looked up, the tested form may be a part): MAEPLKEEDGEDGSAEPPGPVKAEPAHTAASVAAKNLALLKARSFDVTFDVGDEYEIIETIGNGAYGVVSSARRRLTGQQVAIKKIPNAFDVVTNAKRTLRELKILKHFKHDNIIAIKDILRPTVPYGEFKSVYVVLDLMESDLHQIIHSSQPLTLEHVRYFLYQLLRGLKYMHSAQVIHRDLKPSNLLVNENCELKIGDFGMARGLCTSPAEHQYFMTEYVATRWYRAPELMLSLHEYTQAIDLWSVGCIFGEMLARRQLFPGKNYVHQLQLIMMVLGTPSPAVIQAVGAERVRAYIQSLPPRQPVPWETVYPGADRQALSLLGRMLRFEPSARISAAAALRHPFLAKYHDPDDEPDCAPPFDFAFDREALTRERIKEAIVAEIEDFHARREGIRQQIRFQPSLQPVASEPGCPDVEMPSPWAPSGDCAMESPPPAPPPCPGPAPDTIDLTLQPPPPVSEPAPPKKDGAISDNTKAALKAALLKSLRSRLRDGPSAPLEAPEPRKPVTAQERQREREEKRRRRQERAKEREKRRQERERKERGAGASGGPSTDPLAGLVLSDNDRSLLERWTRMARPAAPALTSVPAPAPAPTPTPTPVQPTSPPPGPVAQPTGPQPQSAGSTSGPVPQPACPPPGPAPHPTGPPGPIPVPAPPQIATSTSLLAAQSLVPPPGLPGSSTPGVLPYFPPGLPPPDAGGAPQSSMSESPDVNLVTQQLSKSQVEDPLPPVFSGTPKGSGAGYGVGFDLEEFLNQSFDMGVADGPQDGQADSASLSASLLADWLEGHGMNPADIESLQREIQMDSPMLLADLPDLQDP

[8] = molecular target: Mitogen-activated protein kinase 7 (Homo sapiens) (UniProt Q13164); experiment: Inhibition of wild-type human partial length ERK5 (M1 to A409 residues) expressed in bacterial expression system at 1 uM by Kinomescan method relative to control
Chain of Mitogen-activated protein kinase 7 (Homo sapiens) (Q13164 2-816 limits assumed): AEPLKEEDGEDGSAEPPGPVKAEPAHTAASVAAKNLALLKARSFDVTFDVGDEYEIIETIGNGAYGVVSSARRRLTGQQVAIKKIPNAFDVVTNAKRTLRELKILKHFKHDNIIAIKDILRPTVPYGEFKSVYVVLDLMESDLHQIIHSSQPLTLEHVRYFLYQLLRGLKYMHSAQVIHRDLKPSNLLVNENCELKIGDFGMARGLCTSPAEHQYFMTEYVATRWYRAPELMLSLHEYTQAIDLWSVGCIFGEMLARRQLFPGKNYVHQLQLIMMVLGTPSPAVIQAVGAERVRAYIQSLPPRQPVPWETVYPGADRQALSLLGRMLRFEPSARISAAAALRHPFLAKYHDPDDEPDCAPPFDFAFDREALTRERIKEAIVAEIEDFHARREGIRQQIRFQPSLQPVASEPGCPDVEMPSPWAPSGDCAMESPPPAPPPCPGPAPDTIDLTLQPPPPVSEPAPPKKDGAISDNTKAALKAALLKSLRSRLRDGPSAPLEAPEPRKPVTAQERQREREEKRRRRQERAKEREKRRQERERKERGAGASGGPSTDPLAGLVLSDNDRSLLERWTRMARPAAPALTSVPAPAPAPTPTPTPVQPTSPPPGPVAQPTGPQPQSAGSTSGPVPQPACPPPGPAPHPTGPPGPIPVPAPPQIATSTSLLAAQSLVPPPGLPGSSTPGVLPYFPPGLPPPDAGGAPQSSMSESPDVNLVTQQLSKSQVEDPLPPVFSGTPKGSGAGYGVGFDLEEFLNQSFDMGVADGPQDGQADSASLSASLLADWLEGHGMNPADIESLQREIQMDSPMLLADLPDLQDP
Summary of the method: (§4)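 KINOMEscan binding assays over a 100-kinase panel, with test compound at 1 μM. Results are given as % inhibition.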

Mus musculus [9] = experiment: In vivo inhibition of ERK5 in BALB/c mouse xenografted with human MKN74 cells assessed as reduction in phosphorylated ERK5 expression at 50 mg/kg, po administered once daily for 16 days measured post-last dose by immunohistochemical analysis; type: functional, organism-based
Summary of the method: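 Tumors excised from control and 50 mg/kg p.o.-treated xenograft mice were immunostained for Ki-67, p-ERK1/2 and p-ERK5. Positive-cell percentage quantified and compared with control.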

[10] = molecular target: Mitogen-activated protein kinase 7 (Homo sapiens) (UniProt Q13164); experiment: Inhibition of ERK5 in human MKN74 cells assessed as reduction in ERK5 phosphorylation at T218/Y220 residue at 0.5 uM measured up to 24 hrs by Western blot analysis; type: cell-based
MKN-74 [11] = experiment: Induction of autophagy in human MKN74 cells assessed as increase in p62 degradation at 0.5 uM measured after 24 hrs in presence of autophagy inhibitor 3-methyladenine by Western blot analysis; type: functional, cell-based; summary of the method: as §2
[12] = molecular target: T1, Mitogen-activated protein kinase; ERK1/ERK2 (Homo sapiens) (UniProt P27361+P28482); experiment: Inhibition of ERK1/2 in human MKN74 cells assessed as reduction in RSK phosphorylation at T359/S363 residue at 0.5 uM measured up to 24 hrs by Western blot analysis; type: cell-based
T1 sequence (P27361 whole entry, looked up): as the sequence (P27361 whole entry, looked up, the tested form may be a part) above
T1 sequence (P28482 whole entry, looked up): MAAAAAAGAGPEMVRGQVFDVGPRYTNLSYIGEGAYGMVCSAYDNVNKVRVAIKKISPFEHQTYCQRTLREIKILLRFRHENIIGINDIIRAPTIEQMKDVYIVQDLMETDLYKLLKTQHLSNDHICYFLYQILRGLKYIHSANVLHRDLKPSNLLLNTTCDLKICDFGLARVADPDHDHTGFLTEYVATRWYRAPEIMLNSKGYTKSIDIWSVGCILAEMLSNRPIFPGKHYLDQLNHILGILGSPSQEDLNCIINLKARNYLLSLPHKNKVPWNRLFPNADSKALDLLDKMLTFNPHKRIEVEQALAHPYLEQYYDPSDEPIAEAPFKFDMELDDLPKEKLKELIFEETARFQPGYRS

[13] = AUC (0 to t) in Sprague-Dawley rat at 10 mg/kg, po by LC-MS analysis; type: ADME, organism-based; details: in vivo; summary of the method: as §3
[14] = molecular target: Mitogen-activated protein kinase 7 (Homo sapiens) (UniProt Q13164); experiment: Inhibition of ERK5 in human MKN74 cells harboring siRNA assessed as reduction in ERK5 phosphorylation at 0.5 uM by immunofluorescence assay; type: cell-based
Summary of the method: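 ERK1/2-specific or negative-control siRNA was transfected into MKN-74 cells for the indicated times, followed by compound at 0.5 μM. p-ERK1/2 and p-ERK5 puncta were detected by immunocytochemistry.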

[15] = Half life in Sprague-Dawley rat at 1 mg/kg, iv by LC-MS analysis; type: ADME, organism-based; details: in vivo; summary of the method: as §3
[16] = AUC (0 to infinity) in Sprague-Dawley rat at 10 mg/kg, po by LC-MS analysis; type: ADME, organism-based; set-up: dose 10 mg/kg, route oral, time infinity; details: in vivo; summary of the method: as §3
[17] = molecular target: Mitogen-activated protein kinase 1 (Homo sapiens) (UniProt P28482); experiment: Inhibition of wild-type human full length ERK2 (M1 to S360 residues) expressed in bacterial expression system at 1 uM by Kinomescan method relative to control; summary of the method: as §4
Chain of Mitogen-activated protein kinase 1 (Homo sapiens) (P28482 whole entry, the tested form may be a part): as the sequence (P28482 whole entry, looked up) above

[18] = molecular target: Mitogen-activated protein kinase 7 (Homo sapiens) (UniProt Q13164); experiment: Inhibition of ERK5 (unknown origin) at 1 uM by Z'-Lyte assay relative to control
[19] = molecular target: Mitogen-activated protein kinase 1 (Homo sapiens) (UniProt P28482); experiment: Inhibition of ERK2 (unknown origin) at 1 uM by Z'-Lyte assay relative to control
MKN-74 [20] = experiment: Induction of autophagy in human MKN74 cells transfected with GFP-mRFP-LC3 assessed as increase in LC3 puncta formation at 0.5 uM measured after 24 hrs by fluorescence microscopic analysis; type: functional, cell-based
Summary of the method: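 MKN-74 cells transfected with GFP-mRFP-LC3 plasmid, treated 24 h at 0.5 μM. GFP-LC3 puncta imaged by fluorescence microscopy.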

MKN-74 [21] = experiment: Antitumor activity against human MKN74 cells xenografted in BALB/c mouse assessed as reduction in tumor weight at 50 mg/kg, po administered once daily for 16 days measured post-last dose; type: functional, organism-based
Summary of the method: (§5)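 Female nude mice bearing subcutaneous xenografts (8 per group) received vehicle or 50 mg/kg p.o. once daily for 16 days. Excised tumors weighed and compared with control group.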

[22] = Effect on Ras/Raf/MEK/ERK signaling in human MKN74 cells assessed as change in JNK expression at 0.5 uM measured up to 24 hrs by Western blot analysis; type: cell-based
Summary of the method: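 MKN-74 cells exposed to 0.5 μM for 0, 6, 12 and 24 h. Ras, Raf, p-MEK1/2, MEK1/2, p-JNK, JNK, p-p38 and p38 immunoblotted, with GAPDH as loading control.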

HeLa [23] = experiment: Antiproliferative activity against human HeLa cells assessed as reduction in cell viability measured after 24 hrs; type: functional, cell-based
HL-60 = experiment: Antitumor activity against human HL60 cells xenografted in BALB/c mouse assessed as reduction in tumor weight at 50 mg/kg, po administered once daily for 16 days measured post-last dose; type: functional, organism-based; summary of the method: as §5
[24] = molecular target: T1, Mitogen-activated protein kinase; ERK1/ERK2 (Homo sapiens); experiment: Inhibition of ERK1/2 phosphorylation in human MKN74 cells harboring ERK1/2 siRNA at 0.5 uM by immunofluorescence assay; type: cell-based
Summary of the method: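 MKN-74 cells transfected with ERK1/2-specific or negative-control siRNA for the indicated times, then given 0.5 μM. p-ERK1/2 and p-ERK5 puncta detected by immunocytochemistry.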

SMILES: NC(=O)c1c(NC(=O)c2ccccc2Cl)sc2c1CCN(C(=S)Nc1ccccc1Cl)C2
- inhibition (Mus musculus [1]): Active
- Activity (MKN-74 [2]): inactive
- inhibition (Mus musculus [3]): Active
- Activity (MKN-74 [4]): Active
- Activity (HeLa [5]): inactive
- AUC(0-inf) [6]: 1840 ng·h/mL
- inhibition [7]: Active
- inhibition [8]: 87%
- inhibition (Mus musculus [9]): Active
- inhibition [10]: Active
- Activity (MKN-74 [11]): inactive
- inhibition [12]: inactive
- AUC(0-t) [13]: 5080 ng·h/mL
- inhibition [14]: Active
- half-life [15]: 57 min
- AUC(0-inf) [16]: 5180 ng·h/mL
- inhibition [17]: 91%
- inhibition [18]: 89.3%
- inhibition [19]: 92.7%
- Activity (MKN-74 [20]): Active
- Activity (MKN-74 [21]): Active
- Activity [22]: inactive
- IC50 (HeLa [23]): > 50 µM
- Activity (HL-60): Active
- inhibition [24]: Active

— ChEMBL document CHEMBL4342467, “Discovery of a Novel Dual-Target Inhibitor of ERK1 and ERK5 That Induces Regulated Cell Death to Overcome Compensatory Mechanism in Specific Tumor Types” (J Med Chem, 2020)
